Data as given in ChEMBL document CHEMBL4229344 (Eur J Med Chem, 2018).
The source made the active and inactive calls. The calls are words filed in the database; no cut-off is given here.

Legend:
[1] = target: Serine/threonine-protein kinase SBK1 (Homo sapiens) (UniProt Q52WX2); test: Binding affinity to wild-type human partial length SBK1 (P23 to P348 residues) expressed in mammalian expression system assessed as residual binding level at 1 uM by Kinomescan method relative to control
[2] = target: STE20-like serine/threonine-protein kinase (Homo sapiens) (UniProt Q9H2G2); test: Binding affinity to wild-type human partial length SLK (S14 to A307 residues) expressed in bacterial expression system assessed as residual binding level at 1 uM by Kinomescan method relative to control
[3] = target: T1, Platelet-derived growth factor receptor alpha (Homo sapiens, UniProt P16234); test: Inhibition of PDGFRalpha in human EOL-1 cells assessed as decrease in STAT5 phosphorylation at Y694 residue up to 300 nM after 2 hrs by Western blot analysis; format: cell-based
[4] = target: Interleukin-1 receptor-associated kinase 1 (Homo sapiens) (UniProt P51617); test: Binding affinity to wild-type human partial length IRAK1 (R194 to S712 residues) expressed in mammalian expression system assessed as residual binding level at 1 uM by Kinomescan method relative to control
[5] = target: Cyclin-dependent kinase 11A (Homo sapiens) (UniProt Q9UQ88); test: Binding affinity to wild-type human partial length CDC2L2 (D391 to K730 residues) expressed in bacterial expression system assessed as residual binding level at 1 uM by Kinomescan method relative to control
[6] = target: Calcium/calmodulin-dependent protein kinase type 1D (Homo sapiens) (UniProt Q8IU85); test: Binding affinity to wild-type human partial length CAMK1D (M1 to K299 residues) expressed in bacterial expression system assessed as residual binding level at 1 uM by Kinomescan method relative to control
How it was run: (§1)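 Kinome-wide competition binding screen against a panel of 468 purified kinases/mutants, with the test compound at a single concentration of 1 μM. Read-out is the relative binding activity of each kinase in the presence of compound.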

[7] = target: Ribosomal protein S6 kinase alpha-4 (Homo sapiens) (UniProt O75676); test: Binding affinity to wild-type human partial length C-terminal RPS6KA4 kinase domain 2 (M375 to T705 residues) expressed in mammalian expression system assessed as residual binding level at 1 uM by Kinomescan method relative to control
[8] = target: Myotonin-protein kinase (Homo sapiens) (UniProt Q09013); test: Binding affinity to wild-type human partial length DMPK (V47 to V415 residues) expressed in bacterial expression system assessed as residual binding level at 1 uM by Kinomescan method relative to control; how it was run: as §1
[9] = target: Beta-adrenergic receptor kinase 1 (Homo sapiens) (UniProt P25098); test: Binding affinity to wild-type human full length GRK2 (M1 to L689 residues) expressed in mammalian expression system assessed as residual binding level at 1 uM by Kinomescan method relative to control
How it was run: (§2)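 Single-concentration (1 μM) competition-binding screen run by KINOMEscan against a panel of 468 purified kinases and mutants. The read-out is the relative binding activity of the test compound to each kinase.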

[10] = target: Serine/threonine-protein kinase MARK2 (Homo sapiens) (UniProt Q7KZI7); test: Binding affinity to wild-type human partial length MARK2 (M1 to R450 residues) expressed in bacterial expression system assessed as residual binding level at 1 uM by Kinomescan method relative to control; how it was run: as §1
[11] = target: Tyrosine-protein kinase receptor Tie-1 (Homo sapiens) (UniProt P35590); test: Binding affinity to wild-type human partial length TIE1 (T819 to A1138 residues) expressed in bacterial expression system assessed as residual binding level at 1 uM by Kinomescan method relative to control
[12] = target: Epidermal growth factor receptor (Homo sapiens) (UniProt P00533); test: Binding affinity to wild-type human partial length EGFR (R669 to V1011 residues) expressed in bacterial expression system assessed as residual binding level at 1 uM by Kinomescan method relative to control
[13] = target: Tyrosine-protein kinase CSK (Homo sapiens) (UniProt P41240); test: Binding affinity to wild-type human full length CSK (M1 to L450 residues) expressed in bacterial expression system assessed as residual binding level at 1 uM by Kinomescan method relative to control
How it was run: (§3)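 KINOMEscan competition binding against 468 purified kinases/mutants, test compound at 1 µM; residual binding relative to control.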

[14] = target: Ribosomal protein S6 kinase alpha-2 (Homo sapiens) (UniProt Q15349); test: Binding affinity to wild-type human partial length N-terminal RSK3 kinase domain 1 (M1 to Q385 residues) expressed in bacterial expression system assessed as residual binding level at 1 uM by Kinomescan method relative to control
[15] = target: NUAK family SNF1-like kinase 1 (Homo sapiens) (UniProt O60285); test: Binding affinity to wild-type human partial length ARK5 (E25 to I332 residues) expressed in bacterial expression system assessed as residual binding level at 1 uM by Kinomescan method relative to control
How it was run: (§4)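 Single-concentration KINOMEscan (DiscoverX) binding screen at 1 μM against a panel of 468 purified kinases and mutants. The read-out is binding relative to control.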

[16] = target: Cyclin-dependent kinase 5 (Homo sapiens) (UniProt Q00535); test: Binding affinity to wild-type human full length CDK5 (M1 to P292 residues) expressed in bacterial expression system assessed as residual binding level at 1 uM by Kinomescan method relative to control; how it was run: as §3
[17] = Apparent volume of distribution in Sprague-Dawley rat at 1 mg/kg, iv; format: ADME, organism-based; settings: in vivo, read-out: Vz
[18] = target: T1, Platelet-derived growth factor receptor alpha; test: Inhibition of PDGFRalpha in human EOL-1 cells assessed as decrease in ERK1/2 phosphorylation at T202/Y204 residues up to 300 nM after 2 hrs by Western blot analysis; format: cell-based
[19] = target: Mitogen-activated protein kinase 3 (Homo sapiens) (UniProt P27361); test: Binding affinity to wild-type human full length ERK1 (M1 to P379 residues) expressed in bacterial expression system assessed as residual binding level at 1 uM by Kinomescan method relative to control; how it was run: as §2
[20] = tested on: EOL1; test: Induction of apoptosis in human EOL-1 cells assessed as cleaved caspase3 expression level at 3 to 100 nM after 24 hrs by Western blot analysis; format: functional, cell-based
How it was run: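 Cells exposed to compound or DMSO for the stated periods, then lysed and immunoblotted for PARP and caspase-3 cleavage, with β-actin as loading control. NCI-H1703 stimulation used PDGF AA at 100 ng/mL.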

[21] = target: Cyclin-dependent kinase 14 (Homo sapiens) (UniProt O94921); test: Binding affinity to wild-type human full length PFTK1 (M1 to H451 residues) expressed in bacterial expression system assessed as residual binding level at 1 uM by Kinomescan method relative to control; how it was run: as §4
[22] = target: Serine/threonine-protein kinase DCLK2 (Homo sapiens) (UniProt Q8N568); test: Binding affinity to wild-type human partial length DCAMKL2 (K273 to V664 residues) expressed in bacterial expression system assessed as residual binding level at 1 uM by Kinomescan method relative to control

T1 sequence (P16234 whole entry, the tested form may be a part): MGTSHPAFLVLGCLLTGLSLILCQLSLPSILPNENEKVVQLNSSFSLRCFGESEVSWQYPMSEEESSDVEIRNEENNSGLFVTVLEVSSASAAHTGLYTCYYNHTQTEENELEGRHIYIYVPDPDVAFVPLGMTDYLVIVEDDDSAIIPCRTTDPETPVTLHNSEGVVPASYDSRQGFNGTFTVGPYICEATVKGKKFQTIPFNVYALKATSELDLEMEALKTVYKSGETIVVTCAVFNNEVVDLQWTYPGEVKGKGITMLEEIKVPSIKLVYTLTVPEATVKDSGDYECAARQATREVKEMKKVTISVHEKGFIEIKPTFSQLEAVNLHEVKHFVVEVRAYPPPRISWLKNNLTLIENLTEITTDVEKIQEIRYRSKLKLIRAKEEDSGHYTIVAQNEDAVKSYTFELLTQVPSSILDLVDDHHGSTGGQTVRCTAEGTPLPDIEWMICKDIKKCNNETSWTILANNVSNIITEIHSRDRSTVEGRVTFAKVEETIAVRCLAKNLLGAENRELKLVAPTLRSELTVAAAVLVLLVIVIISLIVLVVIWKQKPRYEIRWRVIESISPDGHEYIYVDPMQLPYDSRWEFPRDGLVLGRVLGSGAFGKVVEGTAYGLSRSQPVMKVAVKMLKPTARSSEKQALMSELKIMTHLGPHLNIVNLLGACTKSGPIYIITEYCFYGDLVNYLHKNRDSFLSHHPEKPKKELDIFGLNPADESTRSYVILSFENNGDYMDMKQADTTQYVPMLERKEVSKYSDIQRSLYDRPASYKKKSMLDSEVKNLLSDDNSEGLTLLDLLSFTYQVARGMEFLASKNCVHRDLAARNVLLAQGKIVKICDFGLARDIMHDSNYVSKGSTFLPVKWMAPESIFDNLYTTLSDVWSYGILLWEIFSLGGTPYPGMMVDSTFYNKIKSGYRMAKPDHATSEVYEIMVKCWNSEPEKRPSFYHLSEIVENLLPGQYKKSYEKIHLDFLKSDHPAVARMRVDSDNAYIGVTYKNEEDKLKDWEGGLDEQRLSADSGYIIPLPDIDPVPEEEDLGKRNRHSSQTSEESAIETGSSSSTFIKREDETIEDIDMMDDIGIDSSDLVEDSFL
Sequence of Cyclin-dependent kinase 11A (Homo sapiens) (Q9UQ88 whole entry, the tested form may be a part): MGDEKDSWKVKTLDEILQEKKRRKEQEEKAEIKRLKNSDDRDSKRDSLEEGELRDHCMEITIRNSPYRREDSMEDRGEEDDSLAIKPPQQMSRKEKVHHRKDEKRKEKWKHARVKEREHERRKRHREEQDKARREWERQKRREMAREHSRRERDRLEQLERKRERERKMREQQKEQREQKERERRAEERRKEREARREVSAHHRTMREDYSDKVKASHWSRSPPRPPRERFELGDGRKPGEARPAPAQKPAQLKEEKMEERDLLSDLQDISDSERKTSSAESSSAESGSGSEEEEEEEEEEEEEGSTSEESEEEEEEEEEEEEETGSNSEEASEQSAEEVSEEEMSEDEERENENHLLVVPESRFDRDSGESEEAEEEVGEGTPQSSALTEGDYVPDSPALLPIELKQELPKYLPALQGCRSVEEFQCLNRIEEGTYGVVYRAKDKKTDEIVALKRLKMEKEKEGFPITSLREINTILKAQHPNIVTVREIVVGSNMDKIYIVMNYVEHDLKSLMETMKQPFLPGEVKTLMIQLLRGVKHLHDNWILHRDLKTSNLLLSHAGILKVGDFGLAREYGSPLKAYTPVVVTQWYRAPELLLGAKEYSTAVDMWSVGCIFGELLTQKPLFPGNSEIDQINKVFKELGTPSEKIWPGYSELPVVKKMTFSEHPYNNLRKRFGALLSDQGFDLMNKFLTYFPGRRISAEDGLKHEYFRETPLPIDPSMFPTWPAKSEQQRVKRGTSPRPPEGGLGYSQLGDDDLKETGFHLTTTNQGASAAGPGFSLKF
Sequence of Tyrosine-protein kinase receptor Tie-1 (Homo sapiens) (P35590 whole entry, the tested form may be a part): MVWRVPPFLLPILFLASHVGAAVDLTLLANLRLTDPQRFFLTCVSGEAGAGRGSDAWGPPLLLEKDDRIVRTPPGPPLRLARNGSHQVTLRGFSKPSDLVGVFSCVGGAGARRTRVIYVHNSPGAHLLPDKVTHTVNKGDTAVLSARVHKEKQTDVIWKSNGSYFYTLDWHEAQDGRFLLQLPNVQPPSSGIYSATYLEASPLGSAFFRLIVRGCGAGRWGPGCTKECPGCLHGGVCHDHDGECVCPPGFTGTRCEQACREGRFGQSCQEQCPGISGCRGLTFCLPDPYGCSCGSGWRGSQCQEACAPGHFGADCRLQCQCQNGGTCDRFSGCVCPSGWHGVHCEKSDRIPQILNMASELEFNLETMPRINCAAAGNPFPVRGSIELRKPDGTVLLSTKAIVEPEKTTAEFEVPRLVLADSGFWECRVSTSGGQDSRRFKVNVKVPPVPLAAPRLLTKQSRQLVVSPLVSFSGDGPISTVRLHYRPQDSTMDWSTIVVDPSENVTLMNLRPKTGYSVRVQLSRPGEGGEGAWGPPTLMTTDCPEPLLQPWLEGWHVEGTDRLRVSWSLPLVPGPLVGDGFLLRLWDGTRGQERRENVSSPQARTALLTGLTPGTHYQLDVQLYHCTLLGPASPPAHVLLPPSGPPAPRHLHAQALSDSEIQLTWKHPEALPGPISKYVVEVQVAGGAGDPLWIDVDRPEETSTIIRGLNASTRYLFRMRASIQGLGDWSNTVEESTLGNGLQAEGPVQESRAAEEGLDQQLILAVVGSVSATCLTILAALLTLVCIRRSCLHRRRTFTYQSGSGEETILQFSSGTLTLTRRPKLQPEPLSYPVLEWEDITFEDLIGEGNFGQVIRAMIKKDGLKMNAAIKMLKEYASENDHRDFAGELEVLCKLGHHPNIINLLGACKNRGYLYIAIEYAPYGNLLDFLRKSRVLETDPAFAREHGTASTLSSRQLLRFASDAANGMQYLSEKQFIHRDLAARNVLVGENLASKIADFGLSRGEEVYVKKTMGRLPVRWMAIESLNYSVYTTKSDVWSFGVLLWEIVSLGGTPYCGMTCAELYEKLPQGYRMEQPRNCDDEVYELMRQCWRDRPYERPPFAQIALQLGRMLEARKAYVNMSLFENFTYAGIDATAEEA
Sequence of STE20-like serine/threonine-protein kinase (Homo sapiens) (Q9H2G2 whole entry, looked up, the tested form may be a part): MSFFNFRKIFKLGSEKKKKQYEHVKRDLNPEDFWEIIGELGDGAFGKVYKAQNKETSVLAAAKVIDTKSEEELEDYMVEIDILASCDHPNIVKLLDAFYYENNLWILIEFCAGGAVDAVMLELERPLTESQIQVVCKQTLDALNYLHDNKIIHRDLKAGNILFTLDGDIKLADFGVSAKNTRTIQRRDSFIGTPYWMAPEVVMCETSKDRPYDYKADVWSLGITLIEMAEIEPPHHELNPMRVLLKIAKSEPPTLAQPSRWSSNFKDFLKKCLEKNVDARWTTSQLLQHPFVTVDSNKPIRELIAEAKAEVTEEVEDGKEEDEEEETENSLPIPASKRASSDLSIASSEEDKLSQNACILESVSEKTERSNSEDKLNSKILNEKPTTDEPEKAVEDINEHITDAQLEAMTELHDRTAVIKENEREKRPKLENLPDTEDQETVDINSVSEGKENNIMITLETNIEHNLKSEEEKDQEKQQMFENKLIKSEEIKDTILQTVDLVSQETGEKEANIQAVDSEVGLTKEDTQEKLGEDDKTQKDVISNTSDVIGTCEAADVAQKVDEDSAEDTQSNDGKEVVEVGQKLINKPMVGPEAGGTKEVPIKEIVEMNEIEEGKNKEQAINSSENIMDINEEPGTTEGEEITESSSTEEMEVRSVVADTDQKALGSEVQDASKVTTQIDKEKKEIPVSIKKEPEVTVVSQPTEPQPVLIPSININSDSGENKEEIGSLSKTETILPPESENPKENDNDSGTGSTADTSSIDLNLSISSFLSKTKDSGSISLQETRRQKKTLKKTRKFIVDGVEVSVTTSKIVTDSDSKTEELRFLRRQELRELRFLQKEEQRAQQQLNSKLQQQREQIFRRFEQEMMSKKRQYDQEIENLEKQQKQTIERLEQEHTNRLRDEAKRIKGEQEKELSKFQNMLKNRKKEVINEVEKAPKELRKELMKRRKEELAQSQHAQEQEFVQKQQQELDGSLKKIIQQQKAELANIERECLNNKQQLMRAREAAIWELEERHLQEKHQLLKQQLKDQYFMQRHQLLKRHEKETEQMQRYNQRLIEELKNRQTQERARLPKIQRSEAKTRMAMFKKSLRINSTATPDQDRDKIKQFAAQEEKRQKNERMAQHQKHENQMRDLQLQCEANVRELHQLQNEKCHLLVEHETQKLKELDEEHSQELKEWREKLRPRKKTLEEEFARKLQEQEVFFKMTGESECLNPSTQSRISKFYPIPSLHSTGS
Sequence of Ribosomal protein S6 kinase alpha-2 (Homo sapiens) (Q15349 whole entry, the tested form may be a part): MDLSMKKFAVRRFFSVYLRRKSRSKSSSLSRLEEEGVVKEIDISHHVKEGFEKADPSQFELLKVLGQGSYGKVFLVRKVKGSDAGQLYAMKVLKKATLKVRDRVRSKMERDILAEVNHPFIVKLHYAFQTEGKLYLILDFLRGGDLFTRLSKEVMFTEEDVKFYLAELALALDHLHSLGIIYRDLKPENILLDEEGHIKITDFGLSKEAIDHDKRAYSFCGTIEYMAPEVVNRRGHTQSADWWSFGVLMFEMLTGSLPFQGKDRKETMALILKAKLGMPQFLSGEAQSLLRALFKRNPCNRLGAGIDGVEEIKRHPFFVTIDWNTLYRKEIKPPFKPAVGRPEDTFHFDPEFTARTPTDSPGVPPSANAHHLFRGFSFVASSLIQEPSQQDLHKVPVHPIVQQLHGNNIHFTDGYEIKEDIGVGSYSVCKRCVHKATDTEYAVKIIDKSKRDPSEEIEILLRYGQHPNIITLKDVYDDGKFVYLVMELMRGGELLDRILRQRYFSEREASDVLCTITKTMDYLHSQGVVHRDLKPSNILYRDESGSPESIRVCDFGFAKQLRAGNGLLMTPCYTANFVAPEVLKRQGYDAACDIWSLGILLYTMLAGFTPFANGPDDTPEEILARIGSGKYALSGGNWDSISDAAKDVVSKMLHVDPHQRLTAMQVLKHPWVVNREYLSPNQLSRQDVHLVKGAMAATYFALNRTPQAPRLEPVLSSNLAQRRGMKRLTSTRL

With `Cc1ccc(NC(=O)c2ccc(CN(CCN(C)C)C(=O)c3cccnc3)cc2)cc1Nc1nccc(-c2cccnc2)n1` the Activity [1] was 100%, the Activity [2] was 100% and the inhibition [3] was “Active”. For the same molecule, the Activity [4] was 98%, the Activity [5] was 96% and the Activity [6] was 84%. For the same molecule, the Activity [7] was 100%, the Activity [8] was 89% and the Activity [9] was 100%. It also gave an Activity [10] of 91%, an Activity [11] of 93% and an Activity [12] of 73%. For the same molecule, the Activity [13] was 92%, the Activity [14] was 94% and the Activity [15] was 93%. For the same molecule, the Activity [16] was 94%, the Vd [17] was 5.98 L/kg and the inhibition [18] was “Active”. The Activity [19] was 95%, the Activity [20] was “Active” and the Activity [21] was 90%. For the same molecule, the Activity [22] was 96%.
